The source of these data is ChEMBL document CHEMBL1151763, “Identification of diarylsulfone sulfonamides as secreted frizzled related protein-1 (sFRP-1) inhibitors” (J Med Chem, 2008).

The structures appear in SMILES notation. pEC50, pKd: −log10 of the molar value. Converted amounts (≈) assume the structure as drawn. The source made the active and inactive calls.

One may read the pEC50 as the EC50 on a negative log10 scale, so that one unit is a factor of ten. As usually defined, the solubility is the dissolved amount per volume that the medium holds. A high value points to a readily soluble substance. As usually defined, the half-life is the time needed for the level to fall by half in the phase considered. As a reminder, the inhibition is the relative decrease from the control value, in per cent. As usually defined, the pKd is the negative decadic logarithm of the Kd, by convention in mol/L. Low values mean a large Kd, high ones a small Kd.

In data set [1] the target is T1, Secreted frizzled-related protein 1 (Homo sapiens) (UniProt Q8N474).
T1 sequence (whole entry): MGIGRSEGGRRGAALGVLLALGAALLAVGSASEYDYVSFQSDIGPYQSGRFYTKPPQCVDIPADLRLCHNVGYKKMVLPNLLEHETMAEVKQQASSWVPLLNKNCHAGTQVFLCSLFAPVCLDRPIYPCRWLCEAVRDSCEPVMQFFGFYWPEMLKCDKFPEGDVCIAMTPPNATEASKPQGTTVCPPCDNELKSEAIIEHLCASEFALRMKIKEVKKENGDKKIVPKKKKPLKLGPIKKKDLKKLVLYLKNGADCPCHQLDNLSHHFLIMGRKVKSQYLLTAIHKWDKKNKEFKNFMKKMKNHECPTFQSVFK
Description: Inhibition of human sFRP1 expressed in human U2OS assessed as fold induction in luciferase activity at 15 uM by TCF-luciferase reporter gene assay relative to control. The procedure, abridged:
(§1)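 U2OS human osteosarcoma cells transfected with human sFRP-1, Wnt-3 and a TCF-luciferase reporter (canonical Wnt read-out). Inhibitor tested at 15 µM or 30 µM. Luciferase signal without inhibitor set at 1; fold induction measured in quadruplicate.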
In general terms: In a reporter assay the amount or activity of a reporter protein is the signal.

The target of data set [2] is T2, Secreted frizzled-related protein 1 (Homo sapiens, UniProt Q8N474).
T2 sequence (Q8N474 whole entry): T1 sequence (whole entry)
Description: Inhibition of human sFRP1 expressed in human U2OS assessed as luciferase activity by TCF-luciferase reporter gene assay. The procedure, abridged: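 Cell-based functional assay in U2OS human osteosarcoma cells transfected with human sFRP-1, Wnt-3 and a TCF-luciferase reporter gene measuring canonical Wnt pathway activation; EC50 derived from luciferase signal.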

Data set [3] is described as follows: Aqueous solubility at pH 7.4. The note with it: buffer. Format: physicochemical.
Data set [4] is described as follows: Metabolic stability in rat microsomes assessed as half life. The class given is ADME, Microsome.
The target of another data set is CYP3A4 (Homo sapiens, UniProt P08684). Description: Inhibition of CYP3A4 at 3 uM. The class given is ADME.
Sequence of CYP3A4 (P08684 whole entry): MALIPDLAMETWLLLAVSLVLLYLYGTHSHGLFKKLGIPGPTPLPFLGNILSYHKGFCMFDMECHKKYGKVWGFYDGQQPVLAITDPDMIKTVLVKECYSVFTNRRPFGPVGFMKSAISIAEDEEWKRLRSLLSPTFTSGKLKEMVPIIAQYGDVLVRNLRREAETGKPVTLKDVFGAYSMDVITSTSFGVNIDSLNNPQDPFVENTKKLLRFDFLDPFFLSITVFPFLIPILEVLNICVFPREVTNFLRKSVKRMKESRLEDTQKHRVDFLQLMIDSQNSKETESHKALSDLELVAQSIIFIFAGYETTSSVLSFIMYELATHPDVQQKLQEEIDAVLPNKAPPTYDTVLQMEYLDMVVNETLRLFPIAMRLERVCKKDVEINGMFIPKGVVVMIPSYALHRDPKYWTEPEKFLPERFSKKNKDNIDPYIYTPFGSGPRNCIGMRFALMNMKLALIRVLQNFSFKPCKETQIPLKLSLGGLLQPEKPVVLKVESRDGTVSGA
For another data set, the target named is CYP2D6 (Homo sapiens, UniProt P10635). Briefly: Inhibition of CYP2D6 at 3 uM. Format: ADME.
Sequence of CYP2D6 (P10635 whole entry): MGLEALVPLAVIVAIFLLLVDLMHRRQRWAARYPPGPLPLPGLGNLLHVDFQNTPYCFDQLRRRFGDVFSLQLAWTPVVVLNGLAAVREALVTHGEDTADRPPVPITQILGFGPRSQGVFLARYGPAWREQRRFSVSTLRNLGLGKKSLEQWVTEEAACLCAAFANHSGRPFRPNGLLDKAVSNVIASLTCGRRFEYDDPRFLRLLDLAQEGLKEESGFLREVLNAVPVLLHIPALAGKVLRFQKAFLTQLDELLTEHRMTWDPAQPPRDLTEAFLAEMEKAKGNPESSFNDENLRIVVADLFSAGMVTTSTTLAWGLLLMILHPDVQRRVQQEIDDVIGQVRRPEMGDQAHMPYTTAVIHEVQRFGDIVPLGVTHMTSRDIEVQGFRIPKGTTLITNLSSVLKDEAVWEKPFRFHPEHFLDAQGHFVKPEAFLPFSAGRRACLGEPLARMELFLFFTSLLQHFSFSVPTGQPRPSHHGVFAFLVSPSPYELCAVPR
The target of another data set is CYP2C9 (Homo sapiens, UniProt P11712). Description: Inhibition of CYP2C9 at 3 uM. The class given is ADME.
Sequence of CYP2C9 (P11712 whole entry): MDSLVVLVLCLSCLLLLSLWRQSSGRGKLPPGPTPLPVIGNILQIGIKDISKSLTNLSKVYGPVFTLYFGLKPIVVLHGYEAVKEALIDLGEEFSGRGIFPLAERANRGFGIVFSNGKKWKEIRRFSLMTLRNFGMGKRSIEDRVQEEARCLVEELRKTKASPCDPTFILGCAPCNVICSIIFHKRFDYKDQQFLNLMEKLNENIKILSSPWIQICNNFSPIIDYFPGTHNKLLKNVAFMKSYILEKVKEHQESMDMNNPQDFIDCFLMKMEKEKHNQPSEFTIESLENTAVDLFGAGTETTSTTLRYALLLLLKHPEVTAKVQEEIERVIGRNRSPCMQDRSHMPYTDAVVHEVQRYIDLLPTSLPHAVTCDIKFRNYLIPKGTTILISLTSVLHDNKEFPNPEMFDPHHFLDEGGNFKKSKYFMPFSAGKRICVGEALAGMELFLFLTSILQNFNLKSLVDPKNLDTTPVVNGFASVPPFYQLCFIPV
A short description of data set [5]: Increase in bone formation in mouse calvaria assessed as increase in bone area at 5 uM after 7 days relative to control. Format: functional.
For another data set, the species on record is Mus musculus. Description: Increase in bone formation in mouse calvaria assessed as number of osteoblast on bone surface at 5 uM after 7 days relative to control. Format: functional.
The target in data set [6] is T1, Secreted frizzled-related protein 1 (Homo sapiens). Briefly: Inhibition of human sFRP1 expressed in human U2OS assessed as fold induction in luciferase activity at 30 uM by TCF-luciferase reporter gene assay relative to control. The procedure, abridged: as §1
Data set [7] has as its target T2, Secreted frizzled-related protein 1. Briefly: Binding affinity to human sFRP1 by fluorescence spectroscopy. In short, it runs like this:
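Binding constant (K_D) taken from changes in intrinsic tryptophan fluorescence of sFRP-1 on inhibitor binding; excitation 295 nm, emission 340 nm. Stoichiometry of binding also determined.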

Data set [8] is described as follows: Metabolic stability in human microsomes assessed as half life. Format: ADME, Microsome.

On to `COc1ccc(S(=O)(=O)c2ccccc2)cc1S(=O)(=O)NCCc1ccccc1`, for which the fold change (FC) in data set [1] came to 1.5.
Turning to `CCc1ccc(S(=O)(=O)c2ccccc2)cc1S(=O)(=O)NCCc1ccc(OC)c(OC)c1`, in [1], the fold change (FC) stood at 3. Besides, in data set [2], the pEC50 is 5.16. For the same molecule, the solubility in data set [3] was determined as 1 µg/mL (≈ 2.04 µM). The half-life in data set [4] is 1 min. For the same molecule, the inhibition at 3 µM on CYP3A4 was determined as 96%; against CYP2D6 it was 11%; against CYP2C9, 84%. Further, in [5], the Activity is listed as 50%. The outcome in the data set listed under Mus musculus was Active.
Take `CCc1ccc(S(=O)(=O)c2ccccc2)cc1S(=O)(=O)NCCc1ccccc1`: the fold change (FC) in data set [1] was 3.3.
Same read-out and setting: next, `Cc1ccc(S(=O)(=O)c2ccccc2)cc1S(=O)(=O)N(C)CCc1ccccc1`: under 1.
As to `Cc1ccc(S(=O)(=O)c2ccccc2)cc1S(=O)(=O)NCc1ccccc1`, in [6], the fold change (FC) was under 1.
As for `Cc1ccc(S(=O)(=O)c2ccc(F)cc2)cc1S(=O)(=O)NCCc1ccccc1`, the fold change (FC) in [1] was determined as 2.7.
As to `Cc1ccc(S(=O)(=O)c2ccccc2)cc1S(=O)(=O)NCCc1ccccc1`, the fold change (FC) in [1] was determined as 2.5. Further, the pEC50 in data set [2] was 5.41. This molecule also yielded a solubility in data set [3] of 1 µg/mL (≈ 2.41 µM). In addition, in [4], the half-life came to 5 min. In addition, the values for the inhibition at 3 µM at CYP3A4, on CYP2D6 and at CYP2C9 were 70%, 12% and 41%, respectively. The pKd in [7] is 6.46.
As to `Cc1ccc(S(=O)(=O)c2ccc(Cl)cc2)cc1S(=O)(=O)Nc1ccccc1`, in data set [6], the fold change (FC) came out at 1.
As to `Cc1ccc(S(=O)(=O)c2ccccc2)cc1S(=O)(=O)NCCCc1ccccc1`, the fold change (FC) in data set [1] was determined as 1.3.
Turning to `O=S(=O)(NCCc1ccccc1)c1cccc(S(=O)(=O)c2ccccc2)c1`, in data set [1], the fold change (FC) was under 1.
The same measure, in the same setting: then `Cc1ccc(S(=O)(=O)c2ccc(C)c(S(=O)(=O)NCCc3ccccc3)c2)cc1`, with 2.2.
For `CCc1ccc(S(=O)(=O)c2ccccc2)cc1S(=O)(=O)NCCCN(C)C`, the fold change (FC) in data set [1] came out at 3.3. Besides, the pEC50 in data set [2] is 5.90. Moreover, in data set [3], the solubility came to 26 µg/mL (≈ 63.3 µM). The half-life in data set [4] was 12 min; in data set [8] it was 26.7 min. Further, the inhibition at 3 µM was 43% at CYP3A4, 9% on CYP2D6 and 14% against CYP2C9.
In the case of `CCc1ccc(S(=O)(=O)c2ccccc2)cc1S(=O)(=O)NCCCN1CCCC1`, the fold change (FC) in data set [1] came to 4.2. Also, the pEC50 in [2] is 5.05. Further, in data set [3], the solubility is over 100 µg/mL. Also, the half-life in data set [4] came out at 16 min. Further, the results for the inhibition at 3 µM on CYP3A4, against CYP2D6 and against CYP2C9 were 78%, 25% and 25%, respectively.
